Series [1] concerns Mus musculus. The experiment in a line: Antinociceptive activity against acetic acid-induced writhing in NMRI mouse assessed as number of stretches at 0.1 mg/kg, ip by writhing test. It is filed as functional. To be noted: route intraperitoneal. A digest of the protocol:
(§1)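 Groups of 8 male NMRI mice (20–24 g). Compound or reference given ip in saline (10 mL/kg) 15 min before ip 0.6% aqueous acetic acid (10 mL/kg). Stretches (back arching, pelvic rotation, hind-limb extension) counted over 10 min, beginning 10 min after acid. ANOVA + Fisher PLSD versus control.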
For orientation: In writhing tests, fewer writhes than in controls are read as antinociception.

In series [2] the target is 5-hydroxytryptamine receptor 4 (Cavia porcellus) (UniProt O70528). Nature of the series: Displacement of [3H]GR-113808 from 5HT4 receptor in guinea pig striatum membrane at 10 nM. It is filed as cell membranes. In outline:
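Guinea pig membranes (15 µg protein/mL) incubated 30 min at 37 °C with 0.6 nM [3H]GR113808 in 50 mM HEPES, pH 7.4, with fixed test concentrations. Nonspecific binding defined with 10 µM serotonin.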

Series [3] has as its target Alpha-2C adrenergic receptor (Homo sapiens, UniProt P18825). Nature of the series: Displacement of [3H]RX821002 form human recombinant Alpha-2C adrenergic receptor. Background: Displacement assays read how much labelled ligand stays bound in the presence of the test substance.
The target in series [4] is Alpha-1B adrenergic receptor (Homo sapiens, UniProt P35368). The experiment in a line: Displacement of [3H]prazosin form human recombinant Alpha-1B adrenergic receptor.
Alpha-1B adrenergic receptor, sequence (P35368 whole entry): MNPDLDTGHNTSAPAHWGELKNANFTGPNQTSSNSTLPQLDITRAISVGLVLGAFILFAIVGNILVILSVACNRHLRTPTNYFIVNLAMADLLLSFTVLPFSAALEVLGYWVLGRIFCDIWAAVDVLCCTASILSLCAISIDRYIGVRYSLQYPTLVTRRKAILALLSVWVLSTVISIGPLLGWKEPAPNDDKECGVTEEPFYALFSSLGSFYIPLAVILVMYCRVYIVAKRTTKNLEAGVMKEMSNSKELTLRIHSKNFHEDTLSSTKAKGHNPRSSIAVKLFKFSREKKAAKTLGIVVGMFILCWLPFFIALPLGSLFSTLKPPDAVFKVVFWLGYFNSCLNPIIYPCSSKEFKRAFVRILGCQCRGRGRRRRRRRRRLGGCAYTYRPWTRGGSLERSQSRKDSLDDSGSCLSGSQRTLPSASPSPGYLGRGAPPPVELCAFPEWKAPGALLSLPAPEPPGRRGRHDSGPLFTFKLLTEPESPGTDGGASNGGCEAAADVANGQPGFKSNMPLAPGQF
The target in series [5] is 5-hydroxytryptamine receptor 2B (Homo sapiens, UniProt P41595). The experiment in a line: Displacement of [3H]mesulergine from human recombinant 5HT2B receptor.
5-hydroxytryptamine receptor 2B, sequence (P41595 whole entry): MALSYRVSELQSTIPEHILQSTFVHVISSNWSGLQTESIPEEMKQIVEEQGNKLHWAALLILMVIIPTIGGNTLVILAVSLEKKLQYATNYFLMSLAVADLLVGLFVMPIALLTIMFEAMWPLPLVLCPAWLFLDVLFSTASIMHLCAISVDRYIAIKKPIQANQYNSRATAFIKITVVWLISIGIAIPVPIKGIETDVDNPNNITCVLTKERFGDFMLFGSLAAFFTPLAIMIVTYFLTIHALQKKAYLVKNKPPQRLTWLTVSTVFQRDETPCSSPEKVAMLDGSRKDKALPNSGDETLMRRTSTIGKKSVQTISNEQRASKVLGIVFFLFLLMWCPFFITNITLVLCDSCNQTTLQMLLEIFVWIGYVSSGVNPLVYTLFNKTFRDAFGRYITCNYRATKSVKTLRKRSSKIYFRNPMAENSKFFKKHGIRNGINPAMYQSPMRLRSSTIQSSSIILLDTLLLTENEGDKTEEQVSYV
Series [6] concerns the target 5-hydroxytryptamine receptor 4 (Mus musculus) (UniProt P97288). Nature of the series: Agonist activity at mouse 5HT4a receptor expressed in african green monkey COS7 cells assessed as cAMP release relative to serotonin. It is filed as functional, cell-based. To be noted: COS-7. In outline: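 Mouse 5-HT4(a) receptor transfected by electroporation into COS-7 cells (560 fmol/mg protein). Cells labelled 2 h at 37 °C with [3H]adenine, then exposed to increasing concentrations of test agent in 0.75 mM IBMX and 0.1 µM forskolin. cAMP measured as [3H]ATP→[3H]cAMP conversion after Dowex/alumina separation. Expressed as % of maximal 5-HT stimulation over basal. Mean of four independent experiments.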

Series [7] has as its system Mus musculus. Nature of the series: Acute toxicity in NMRI mouse assessed as induction of convulsions at 100 to 300 mg/kg, ip by CNS activity test. It is filed as organism-based, Central nervous system. Also noted: dose 100-300 mg/kg, route intraperitoneal. To be noted: in vivo. A digest of the protocol:
(§2)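 Male NMRI mice (20–24 g) given ip drug in saline (10 mL/kg), groups of 4. Behavioural and neurological changes scored against controls by a standardized observation technique at 30 min, 3 h and 24 h post-dose. Approximate LD50 derived from deaths counted at 24 h.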

The test system of series [8] is Mus musculus. Nature of the series: Antinociceptive activity against acetic acid-induced writhing in NMRI mouse assessed as number of stretches at 0.01 mg/kg, ip by writhing test. To be noted: route intraperitoneal. It is filed as functional. In outline: as §1
For series [9], the target named is 5-hydroxytryptamine receptor 3A (Homo sapiens) (UniProt P46098). Nature of the series: Antagonist activity at 5HT3 receptor in hybrid NG108-15 cells assessed as inhibition of 5HT-induced current treated 1 min prior to agonist treatment by electrophysiology. It is filed as functional, cell-based. A digest of the protocol:
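NG108-15 cells grown in DMEM-HG with 5% FBS and HAT, then differentiated on polylysine glass with 2% DMSO for 48 h followed by ≥24 h with 1 mM dibutyryl-cAMP. Whole-cell recording at −60 mV in HEPES saline, pH 7.3, with a CsCl/CsMeSO3 pipette solution. 5-HT 50 µM applied by gravity every 2.5 min.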

The target in series [10] is Alpha-2B adrenergic receptor (Homo sapiens, UniProt P18089). Nature of the series: Displacement of [3H]RX821002 form human recombinant alpha2B adrenergic receptor.
Alpha-2B adrenergic receptor, sequence (P18089 whole entry): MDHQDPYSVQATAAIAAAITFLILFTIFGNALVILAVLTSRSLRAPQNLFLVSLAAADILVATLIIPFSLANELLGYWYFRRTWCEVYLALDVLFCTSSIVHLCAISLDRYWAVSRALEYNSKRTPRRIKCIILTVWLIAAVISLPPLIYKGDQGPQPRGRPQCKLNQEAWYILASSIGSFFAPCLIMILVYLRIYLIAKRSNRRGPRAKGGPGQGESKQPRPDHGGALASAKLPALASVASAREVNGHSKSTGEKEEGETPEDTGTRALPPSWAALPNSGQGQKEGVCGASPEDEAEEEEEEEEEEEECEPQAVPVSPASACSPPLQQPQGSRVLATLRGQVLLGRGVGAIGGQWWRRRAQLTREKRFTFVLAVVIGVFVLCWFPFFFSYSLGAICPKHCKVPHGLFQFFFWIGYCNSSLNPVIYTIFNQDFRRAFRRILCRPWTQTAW
Series [11] deals with 5-hydroxytryptamine receptor 5A (Homo sapiens, UniProt P47898). The experiment in a line: Displacement of [3H]LSD form human recombinant 5HT5A receptor.
In series [12] the target is 5-hydroxytryptamine receptor 7 (Homo sapiens, UniProt P34969). Nature of the series: Displacement of [3H]LSD form human recombinant 5HT7 receptor. In outline:
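Membranes from sf9 cells expressing human 5-HT6 (14 µg/mL) or 5-HT7 (38 µg/mL) incubated 90 min at 27 °C with 2 nM [3H]LSD in 50 mM Tris-HCl containing 10 mM MgSO4 and 0.5 mM EDTA. Nonspecific binding defined with clozapine (10 and 250 µM).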

Series [13] concerns Mus musculus. Nature of the series: Inhibition of scopolamine-induced immediate working memory deficit in NMRI mouse at 0.3 to 3 mg/kg, ip by Y-maze test. It is filed as functional, organism-based. A digest of the protocol:
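Spontaneous alternation in male NMRI mice. Compound given ip in saline at 0.3, 1 and 3 mg/kg, 30 min before testing, alone or with scopolamine 1 mg/kg; four groups per dose (saline/saline, saline/scopolamine, compound/saline, compound/scopolamine). Alternation % = actual alternations / (total arm entries − 2) × 100.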

The target in series [14] is T1, 5-hydroxytryptamine receptor 2C (Homo sapiens, UniProt P28335).
T1 sequence (P28335 whole entry): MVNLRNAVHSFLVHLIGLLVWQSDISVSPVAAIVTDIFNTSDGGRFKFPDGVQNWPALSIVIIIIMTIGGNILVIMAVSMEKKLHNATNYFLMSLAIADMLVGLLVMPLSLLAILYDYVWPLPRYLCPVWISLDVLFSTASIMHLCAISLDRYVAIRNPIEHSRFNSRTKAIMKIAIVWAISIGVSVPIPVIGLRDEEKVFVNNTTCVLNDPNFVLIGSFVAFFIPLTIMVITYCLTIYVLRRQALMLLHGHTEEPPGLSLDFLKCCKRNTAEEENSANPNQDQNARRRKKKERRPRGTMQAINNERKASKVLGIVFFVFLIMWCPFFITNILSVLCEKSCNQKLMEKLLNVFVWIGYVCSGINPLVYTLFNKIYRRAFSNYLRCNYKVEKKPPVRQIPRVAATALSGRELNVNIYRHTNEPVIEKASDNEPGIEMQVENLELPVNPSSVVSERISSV
Nature of the series: Displacement of [3H]mesulergine from human recombinant 5HT2C receptor.

Series [15] deals with 5-hydroxytryptamine receptor 4 (Mus musculus) (UniProt P97288). The experiment in a line: Antagonist activity at mouse 5HT4a receptor expressed in african green monkey COS7 cells assessed as inhibition of 5HT-induced cAMP release relative to serotonin. It is filed as functional, cell-based. On the set-up: scale not given: the % may be the effect or the level left. To be noted: COS-7. A digest of the protocol:
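Antagonist mode on the same transfected COS-7 cells expressing mouse 5-HT4(a). Cells labelled with [3H]adenine, then incubated with 0.75 mM IBMX, 0.1 µM forskolin and test agents for 5 min at 37 °C; stopped with ice-cold 5% TCA. cAMP read as [3H]ATP→[3H]cAMP conversion after Dowex/alumina chromatography. Mean of four independent experiments.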

Series [16] has as its target Alpha-2A adrenergic receptor (Homo sapiens, UniProt P08913). The experiment in a line: Displacement of [3H]RX821002 form human recombinant alpha2A adrenergic receptor.
Series [17] concerns the target Alpha-1D adrenergic receptor (Homo sapiens, UniProt P25100). Nature of the series: Displacement of [3H]prazosin form human recombinant Alpha-1D adrenergic receptor.
Series [18] addresses 5-hydroxytryptamine receptor 2A (Homo sapiens, UniProt P28223). The experiment in a line: Displacement of [3H]ketanserin form human recombinant 5HT2A receptor.
Series [19] deals with Mus musculus. The experiment in a line: Acute toxicity in NMRI mouse assessed as behavioral changes at subtoxic <1/4 dose of LD50, ip by CNS activity test. It is filed as organism-based, Central nervous system. To be noted: in vivo. A digest of the protocol:
as §2

The source made the active and inactive calls. The calls are words filed in the database; no cut-off is given here.

By inhibition is commonly meant the change of the read-out against control, counted positive when it falls. A word on the IC50: it is the concentration at which inhibition is half-maximal.

5-hydroxytryptamine receptor 4 (Mus musculus), sequence (P97288 whole entry): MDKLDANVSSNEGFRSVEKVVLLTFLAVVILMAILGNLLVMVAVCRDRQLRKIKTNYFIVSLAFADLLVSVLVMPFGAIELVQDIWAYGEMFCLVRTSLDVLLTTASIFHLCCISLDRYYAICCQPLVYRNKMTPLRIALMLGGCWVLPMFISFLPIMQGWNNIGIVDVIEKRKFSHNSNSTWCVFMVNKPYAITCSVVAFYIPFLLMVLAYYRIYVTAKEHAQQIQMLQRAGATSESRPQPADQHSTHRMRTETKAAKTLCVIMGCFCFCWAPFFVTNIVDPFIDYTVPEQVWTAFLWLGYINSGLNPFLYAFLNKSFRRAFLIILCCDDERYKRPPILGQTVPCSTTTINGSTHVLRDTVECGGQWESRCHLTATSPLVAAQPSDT
5-hydroxytryptamine receptor 7, sequence (P34969 whole entry): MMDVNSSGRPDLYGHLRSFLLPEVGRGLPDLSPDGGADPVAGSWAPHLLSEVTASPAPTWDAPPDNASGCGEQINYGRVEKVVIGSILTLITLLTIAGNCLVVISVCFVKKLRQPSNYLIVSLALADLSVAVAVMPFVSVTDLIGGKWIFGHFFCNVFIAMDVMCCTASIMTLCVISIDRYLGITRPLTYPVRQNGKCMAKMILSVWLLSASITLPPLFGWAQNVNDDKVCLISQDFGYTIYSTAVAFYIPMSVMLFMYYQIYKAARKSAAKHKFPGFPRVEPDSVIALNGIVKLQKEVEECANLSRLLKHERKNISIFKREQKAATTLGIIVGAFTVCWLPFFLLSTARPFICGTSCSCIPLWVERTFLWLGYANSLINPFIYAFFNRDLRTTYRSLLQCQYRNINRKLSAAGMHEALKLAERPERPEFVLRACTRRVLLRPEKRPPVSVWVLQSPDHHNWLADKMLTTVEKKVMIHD
5-hydroxytryptamine receptor 4 (Cavia porcellus), sequence (O70528 whole entry): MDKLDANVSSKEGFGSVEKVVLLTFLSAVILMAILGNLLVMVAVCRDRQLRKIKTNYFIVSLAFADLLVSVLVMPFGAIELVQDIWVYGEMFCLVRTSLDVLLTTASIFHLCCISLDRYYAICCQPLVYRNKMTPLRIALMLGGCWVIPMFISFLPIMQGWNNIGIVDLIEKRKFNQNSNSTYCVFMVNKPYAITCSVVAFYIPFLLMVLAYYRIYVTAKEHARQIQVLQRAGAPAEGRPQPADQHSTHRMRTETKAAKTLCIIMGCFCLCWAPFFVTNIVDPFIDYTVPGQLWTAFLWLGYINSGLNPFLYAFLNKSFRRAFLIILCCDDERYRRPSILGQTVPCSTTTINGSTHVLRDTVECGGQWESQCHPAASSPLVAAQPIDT
Alpha-2A adrenergic receptor, sequence (P08913 whole entry): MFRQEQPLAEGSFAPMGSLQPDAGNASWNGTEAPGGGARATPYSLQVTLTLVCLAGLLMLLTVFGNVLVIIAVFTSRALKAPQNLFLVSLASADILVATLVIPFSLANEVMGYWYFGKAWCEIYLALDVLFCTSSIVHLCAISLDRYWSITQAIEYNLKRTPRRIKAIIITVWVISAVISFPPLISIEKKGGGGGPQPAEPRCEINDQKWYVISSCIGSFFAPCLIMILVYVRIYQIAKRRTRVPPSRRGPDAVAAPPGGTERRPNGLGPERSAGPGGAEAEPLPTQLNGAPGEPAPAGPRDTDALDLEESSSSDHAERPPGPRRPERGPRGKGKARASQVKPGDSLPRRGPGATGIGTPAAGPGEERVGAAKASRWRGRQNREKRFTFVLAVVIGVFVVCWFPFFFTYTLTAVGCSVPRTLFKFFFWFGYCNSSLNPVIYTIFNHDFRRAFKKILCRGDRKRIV
5-hydroxytryptamine receptor 3A (Homo sapiens), sequence (P46098 whole entry): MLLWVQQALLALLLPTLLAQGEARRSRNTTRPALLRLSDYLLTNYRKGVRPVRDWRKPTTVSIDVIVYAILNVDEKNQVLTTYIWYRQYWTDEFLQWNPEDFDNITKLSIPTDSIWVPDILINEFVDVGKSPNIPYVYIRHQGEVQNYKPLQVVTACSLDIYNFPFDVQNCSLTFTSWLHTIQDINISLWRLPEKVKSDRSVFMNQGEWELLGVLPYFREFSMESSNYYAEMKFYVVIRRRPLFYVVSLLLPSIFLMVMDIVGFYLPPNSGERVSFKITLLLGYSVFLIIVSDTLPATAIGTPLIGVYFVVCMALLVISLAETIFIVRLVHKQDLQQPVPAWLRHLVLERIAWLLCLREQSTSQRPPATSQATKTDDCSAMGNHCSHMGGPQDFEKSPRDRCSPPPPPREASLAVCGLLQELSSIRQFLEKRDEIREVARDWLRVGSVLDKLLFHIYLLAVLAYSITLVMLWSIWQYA
5-hydroxytryptamine receptor 2A, sequence (P28223 whole entry): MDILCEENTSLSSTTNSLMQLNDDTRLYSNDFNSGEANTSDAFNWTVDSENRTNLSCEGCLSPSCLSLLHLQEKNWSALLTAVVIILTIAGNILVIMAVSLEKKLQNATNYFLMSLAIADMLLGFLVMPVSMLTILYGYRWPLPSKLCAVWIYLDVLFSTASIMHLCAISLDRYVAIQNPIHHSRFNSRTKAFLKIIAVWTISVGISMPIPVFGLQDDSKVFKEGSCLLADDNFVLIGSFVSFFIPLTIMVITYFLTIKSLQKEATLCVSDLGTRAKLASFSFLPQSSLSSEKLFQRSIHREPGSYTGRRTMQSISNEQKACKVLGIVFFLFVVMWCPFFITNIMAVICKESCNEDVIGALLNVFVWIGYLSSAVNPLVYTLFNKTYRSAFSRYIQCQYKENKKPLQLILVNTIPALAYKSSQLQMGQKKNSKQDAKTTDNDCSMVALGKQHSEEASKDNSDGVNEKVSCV
Alpha-1D adrenergic receptor, sequence (P25100 whole entry): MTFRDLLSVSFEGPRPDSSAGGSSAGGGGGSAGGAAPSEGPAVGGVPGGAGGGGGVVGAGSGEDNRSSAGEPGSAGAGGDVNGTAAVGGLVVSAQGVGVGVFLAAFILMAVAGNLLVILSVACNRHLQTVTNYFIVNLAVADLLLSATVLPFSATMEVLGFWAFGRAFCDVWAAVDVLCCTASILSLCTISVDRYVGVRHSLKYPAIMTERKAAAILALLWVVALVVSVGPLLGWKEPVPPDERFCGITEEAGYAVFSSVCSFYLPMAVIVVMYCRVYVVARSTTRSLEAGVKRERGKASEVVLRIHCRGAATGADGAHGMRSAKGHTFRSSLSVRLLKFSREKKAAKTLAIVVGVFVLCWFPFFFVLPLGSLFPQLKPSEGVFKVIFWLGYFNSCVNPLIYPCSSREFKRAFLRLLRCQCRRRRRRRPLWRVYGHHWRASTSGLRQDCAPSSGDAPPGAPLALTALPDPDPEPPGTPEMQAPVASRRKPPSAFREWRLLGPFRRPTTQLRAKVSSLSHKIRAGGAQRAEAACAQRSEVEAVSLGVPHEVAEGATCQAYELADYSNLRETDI

As to `CCCN1CCC(COc2nc3scc(C)c3n3cccc23)CC1`, the Activity with Mus musculus [1] was 12.5; in series [6] it was 20%; in the series with Mus musculus [7] it was “Toxic”; with Mus musculus [8], 17.2; in [15], 80%; with Mus musculus [19], “Toxic”. Further, the inhibition in series [2] came to 78%. For the same molecule, the half-inhibitory concentration (IC50) is 741 nM in [3]; 145 nM in series [4]; 282 nM in series [5]; 955 nM in series [10]; above 10000 nM in series [11]; above 1000 nM in [12]. Further, the IC50 in series [14] was 72.4 nM; in [16], 891 nM; in series [17] it was 204 nM; in series [18] it was above 10000 nM. Besides, the outcome (in series [9]; with Mus musculus [13]) was inactive.

The values are drawn from ChEMBL document CHEMBL1153939, “Novel antagonists of serotonin-4 receptors: synthesis and biological evaluation of pyrrolothienopyrazines” (Bioorg Med Chem, 2009).
